Common to all, as to assay type: functional
Assay [1] deals with Staphylococcus aureus. Briefly: Antibacterial activity against methicillin-resistant Staphylococcus aureus DM 9808R after 24 hrs by two fold dilution assay. A digest of the protocol: (§1)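 CLSI broth macrodilution in cation-adjusted Mueller-Hinton broth. Compounds were dissolved in DMF and diluted in PBS to a 1000 µg/mL stock, then serially 2-fold diluted in CA-MHB. The inoculum came from colonies on 18-20 h TSA plates (direct colony suspension), adjusted to ~5×10^5 CFU/mL. Incubation was 24 h at 35 °C. MIC is the lowest concentration with no visible growth versus control. Biological replicates.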

Assay [2] concerns Staphylococcus aureus. The assay is described as follows: Antibacterial activity against methicillin-resistant Staphylococcus aureus DM 21455 after 24 hrs by two fold dilution assay. The following applies: DM 21455, 24 h. A digest of the protocol:
as §1

Assay [3] relates to Staphylococcus aureus. The assay is described as follows: Antibacterial activity against Staphylococcus aureus DM 4001R after 24 hrs by two fold dilution assay. In short, it runs like this: as §1
The test system of assay [4] is Bacillus cereus. The assay is described as follows: Antibacterial activity against Bacillus cereus ATCC 11778 after 24 hrs by two fold dilution assay. The following applies: ATCC 11778, 24 h. A digest of the protocol:
(§2)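 Broth macro-dilution per CLSI in cation-adjusted Mueller-Hinton broth; compounds dissolved in DMF, diluted in PBS to 1000 µg/mL stock, then serial 2-fold dilutions in CA-MHB in tubes. Inoculum from 18-20 h TSA colonies (direct colony suspension), adjusted to about 5× 10^5 CFU/mL. MIC read after 24 h at 35 °C as lowest concentration with no visible growth; biological replicates.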

Assay [5] has as its system Staphylococcus aureus. Briefly: Antibacterial activity against Staphylococcus aureus ATCC 29213 infected in C57BL6 mouse cornea assessed as decrease in number of viable bacteria at 0.5% administered topically at 2 hrs interval for 4 times starting on day 1 post infection measured post last dose relative to control.
Assay [6] has as its system Staphylococcus aureus. The assay is described as follows: Antibacterial activity against methicillin-sensitive Staphylococcus aureus DM4583R after 24 hrs by two fold dilution assay. A digest of the protocol: as §1
Assay [7] has as its system Staphylococcus aureus. Briefly: Antibacterial activity against methicillin-sensitive Staphylococcus aureus ATCC 6538 after 24 hrs by two fold dilution assay. The following applies: ATCC 6538, 24 h. A digest of the protocol: as §1
In assay [8] the test system is Staphylococcus aureus. The assay is described as follows: Antibacterial activity against methicillin-resistant Staphylococcus aureus DB57964 after 24 hrs by two fold dilution assay. The following applies: DB57964, 24 h. A digest of the protocol: as §1
Assay [9] has as its system Staphylococcus aureus. Briefly: Antibacterial activity against methicillin-sensitive Staphylococcus aureus ATCC 29213 after 24 hrs by two fold dilution assay. The following applies: ATCC 29213, 24 h. In short, it runs like this: as §1
For assay [10], the system named is Staphylococcus aureus. Briefly: Antibacterial activity against methicillin-sensitive Staphylococcus aureus DM4400R after 24 hrs by two fold dilution assay. A digest of the protocol: as §1
In assay [11] the test system is Staphylococcus aureus. The assay is described as follows: Antibacterial activity against methicillin-sensitive Staphylococcus aureus DM4299 after 24 hrs by two fold dilution assay. The following applies: DM4299, 24 h. A digest of the protocol: as §1
Assay [12] has as its system Staphylococcus aureus. The assay is described as follows: Antibacterial activity against methicillin-resistant Staphylococcus aureus ATCC 43300 after 24 hrs by two fold dilution assay. The note with it: ATCC 43300, 24 h. A digest of the protocol: as §1
For assay [13], the system named is Enterococcus faecium. Briefly: Antibacterial activity against vancomycin A-resistant Enterococcus faecium VRE 1008 after 24 hrs by two fold dilution assay. The following applies: VRE 1008, 24 h. In short, it runs like this: as §1
The subject of assay [14] is Enterococcus faecium. The assay is described as follows: Antibacterial activity against vancomycin A-resistant Enterococcus faecium VRE 1006 after 24 hrs by two fold dilution assay. The note with it: VRE 1006, 24 h. A digest of the protocol:
as §1

The test system of assay [15] is Enterococcus faecium. Briefly: Antibacterial activity against vancomycin A-resistant Enterococcus faecium VRE 1007 after 24 hrs by two fold dilution assay. The note with it: VRE 1007, 24 h. A digest of the protocol:
as §1

Assay [16] has as its system Staphylococcus aureus. Briefly: Antibacterial activity against methicillin-resistant Staphylococcus aureus DB6506 after 24 hrs by two fold dilution assay. The following applies: DB6506, 24 h. A digest of the protocol: as §1
The subject of assay [17] is Staphylococcus aureus. Briefly: Antibacterial activity against methicillin-sensitive Staphylococcus aureus ATCC 29737 after 24 hrs by two fold dilution assay. The note with it: ATCC 29737, 24 h. A digest of the protocol:
as §1

Assay [18] concerns Staphylococcus aureus. The assay is described as follows: Antibacterial activity against methicillin-resistant Staphylococcus aureus ATCC 700699 after 24 hrs by two fold dilution assay. The following applies: Mu50, 24 h. In short, it runs like this:
as §1

The test system of assay [19] is Staphylococcus aureus. The assay is described as follows: Antibacterial activity against methicillin-resistant Staphylococcus aureus ATCC BAA-38 after 24 hrs by two fold dilution assay. The note with it: ATCC BAA-38, 24 h. A digest of the protocol: as §1
Assay [20] concerns Enterococcus hirae. Briefly: Antibacterial activity against Enterococcus hirae ATCC 9790 after 24 hrs by two fold dilution assay. The note with it: ATCC 9790, 24 h. In short, it runs like this:
as §2

The test system of assay [21] is Staphylococcus aureus. Briefly: Antibacterial activity against methicillin-resistant Staphylococcus aureus DB68004 after 24 hrs by two fold dilution assay. The following applies: DB68004, 24 h. A digest of the protocol:
as §1

The test system of assay [22] is Enterococcus faecalis. Briefly: Antibacterial activity against Enterococcus faecalis ATCC 29212 after 24 hrs by two fold dilution assay. The note with it: ATCC 29212, 24 h. In short, it runs like this: as §2
The test system of assay [23] is Staphylococcus aureus. Briefly: Ratio of MIC for Staphylococcus aureus ATCC 29213 after and before 15 serial passages.

Converted amounts (≈) assume the structure as drawn. Some results are limits rather than exact numbers.

The term MIC denotes the least concentration at which growth counts as inhibited.

On to `CC(C)=CCOc1cc(OCC(=O)NCCCN(C)C)c2c(=O)c3c(OCC(=O)NCCCN(C)C)cc(OCC=C(C)C)cc3oc2c1`, for which the MIC in assay [1] came to 12.5 µg/mL (≈ 18.4 µM); in assay [2], 6.25 µg/mL (≈ 9.18 µM); in [3] it was 6.25 µg/mL (≈ 9.18 µM); in assay [4], 12.5 µg/mL (≈ 18.4 µM).

As for `COC(=O)[C@H](CCCNC(=N)N)NC(=O)COc1cc(OCC(=O)N[C@@H](CCCNC(=N)N)C(=O)OC)c2c(=O)c3c(OCC(=O)N[C@@H](CCCNC(=N)N)C(=O)OC)cc(OCC=C(C)C)cc3oc2c1`, the MIC in [1], in [2], in [3] and in assay [4] was 50 µg/mL (≈ 49.4 µM) each time.

Regarding `C[C@H]1COc2c(N3CCN(C)CC3)c(F)cc3c(=O)c(C(=O)O)cn1c23.C[C@H]1COc2c(N3CCN(C)CC3)c(F)cc3c(=O)c(C(=O)O)cn1c23.O` [LEVOFLOXACIN], in [5], the Activity came to 99.2%.

For the molecule `CCN(CC)CCCNC(=O)COc1cc(OCC=C(C)C)cc2oc3cc(OCC=C(C)C)cc(OCC(=O)NCCCN(CC)CC)c3c(=O)c12`, the MIC in assay [1] amounted to 12.5 µg/mL (≈ 17 µM); in [2], 6.25 µg/mL (≈ 8.48 µM); in assay [3], 6.25 µg/mL (≈ 8.48 µM); in [4], 25 µg/mL (≈ 33.9 µM).

For `CN[C@H](CC(C)C)C(=O)N[C@H]1C(=O)N[C@@H](CC(N)=O)C(=O)N[C@H]2C(=O)N[C@H]3C(=O)N[C@H](C(=O)N[C@H](C(=O)O)c4cc(O)cc(O)c4-c4cc3ccc4O)[C@H](O)c3ccc(c(Cl)c3)Oc3cc2cc(c3O[C@@H]2O[C@H](CO)[C@@H](O)[C@H](O)[C@H]2O[C@H]2C[C@](C)(N)[C@H](O)[C@H](C)O2)Oc2ccc(cc2Cl)[C@H]1O` [VANCOMYCIN], the minimal inhibitory concentration (MIC) in assay [1] is 3.13 µg/mL (≈ 2.16 µM); in assay [6] it was 1.56 µg/mL (≈ 1.08 µM); in [7] it was 0.78 µg/mL (≈ 0.538 µM); in assay [8], 0.78 µg/mL (≈ 0.538 µM); in assay [9], 1.56 µg/mL (≈ 1.08 µM); in [10] it was 0.78 µg/mL (≈ 0.538 µM). The MIC in [2] was 1.56 µg/mL (≈ 1.08 µM); in assay [11], 1.56 µg/mL (≈ 1.08 µM); in assay [3], 1.56 µg/mL (≈ 1.08 µM); in assay [12] it was 0.78 µg/mL (≈ 0.538 µM); in assay [13], over 50 µg/mL; in assay [14], over 50 µg/mL. For the same molecule, the MIC was over 50 µg/mL in assay [15]; 0.78 µg/mL (≈ 0.538 µM) in assay [16]; 1.56 µg/mL (≈ 1.08 µM) in assay [4]; 0.78 µg/mL (≈ 0.538 µM) in assay [17]; 1.56 µg/mL (≈ 1.08 µM) in [18]; 1.56 µg/mL (≈ 1.08 µM) in [19]. The MIC in [20] stood at 0.78 µg/mL (≈ 0.538 µM); in assay [21], 1.56 µg/mL (≈ 1.08 µM); in assay [22], 1.56 µg/mL (≈ 1.08 µM).

Consider `CCCOc1cc(OCC(=O)N[C@@H](CCCNC(=N)N)C(=O)OC)c2c(=O)c3c(OCC(=O)N[C@@H](CCCNC(=N)N)C(=O)OC)cc(OCCC)cc3oc2c1`, for which the MIC stood at 12.5 µg/mL (≈ 15.6 µM) in assay [1], 12.5 µg/mL (≈ 15.6 µM) in assay [2], 12.5 µg/mL (≈ 15.6 µM) in [3] and 25 µg/mL (≈ 31.2 µM) in assay [4].

Take `COc1c(N2CCNC(C)C2)c(F)cc2c(=O)c(C(=O)O)cn(C3CC3)c12` (stereo not drawn) [GATIFLOXACIN]: the Ratio in [23] stood at 64.

Turning to `CC(C)=CCOc1cc(O)c2c(=O)c3c(O)cc(OCC=C(C)C)cc3oc2c1`, the MIC in [1], in assay [2], in [3] and in assay [4] was over 50 µg/mL throughout.

Values taken from ChEMBL document CHEMBL4052597, “Symmetrically Substituted Xanthone Amphiphiles Combat Gram-Positive Bacterial Resistance with Enhanced Membrane Selectivity” (J Med Chem, 2017).
